According to ChEMBL document CHEMBL2146382, “Cytotoxic and antineoplastic activity of timosaponin A-III for human colon cancer cells” (J Nat Prod, 2011):
The source made the active and inactive calls. The calls are words filed in the database; no cut-off is given here.

How the values were obtained:
HCT-15 [1] = test: Cell cycle arrest in human HCT15 cells assessed as accumulation at G2/M phase at 5 uM after 12 hrs using propidium-iodide staining by flow-cytometry (reference value: 15.7 %); assay type: functional
HCT-15 [2] = test: Cell cycle arrest in human HCT15 cells assessed as accumulation at sub-G1 phase at 5 uM after 24 hrs using propidium-iodide staining by flow-cytometry (reference value: 6.5 %); assay type: functional
HCT-15 [3] = test: Induction of apoptosis in human HCT15 cells assessed as PARP cleavage at 20 uM after 12 to 24 hrs by Western blot analysis; assay type: functional, cell-based
Summary of the method: (§1)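 HCT-15 cells in RPMI/10% FBS exposed to test compound at various concentrations; lysates quantified by BCA, 30–50 μg protein run on 10% SDS-PAGE, transferred to PVDF, blocked 1 h in 5% milk/PBST, primary antibodies overnight at 4 °C, HRP anti-mouse IgG 1:1500 for 3 h at room temperature, ECL detection.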

HCT-15 [4] = test: Cell cycle arrest in human HCT15 cells assessed as accumulation at sub-G1 phase at 10 uM after 12 hrs using propidium-iodide staining by flow-cytometry (reference value: 5.2 %); assay type: functional
HCT-15 [5] = test: Cell cycle arrest at M phase in human HCT15 cells assessed as suppression of CDC2 Tyr-15 phosphorylation at 5 to 20 uM after 12 to 24 hrs by Western blot analysis; assay type: functional, cell-based; summary of the method: as §1
HCT-15 [6] = test: Induction of apoptosis in human HCT15 cells assessed as suppression of Bcl-xL expression at 5 to 20 uM after 24 hrs by Western blot analysis; assay type: functional, cell-based
Summary of the method: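 HCT-15 cells (RPMI, 10% heat-inactivated FBS, antibiotics-antimycotics, 37 C, 5% CO2) exposed to compound. Cells lysed, protein measured by BCA, 30-50 μg per lane resolved on 10% SDS-PAGE and electroblotted to PVDF. Membranes blocked 1 h in 5% nonfat milk/PBST, probed with primary antibodies overnight at 4 C, then HRP anti-mouse IgG 1:1500 for 3 h at room temperature. Detection by ECL; β-actin antibody available.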

HCT-15 [7] = test: Cell cycle arrest in human HCT15 cells assessed as accumulation at G2/M phase at 20 uM after 12 hrs using propidium-iodide staining by flow-cytometry (reference value: 15.7 %); assay type: functional
HCT-15 [8] = test: Cell cycle arrest in human HCT15 cells assessed as accumulation at S phase at 5 uM after 24 hrs using propidium-iodide staining by flow-cytometry (reference value: 34.1 %); assay type: functional
HCT-15 [9] = test: Cell cycle arrest in human HCT15 cells assessed as accumulation at S phase at 20 uM after 24 hrs using propidium-iodide staining by flow-cytometry (reference value: 34.1 %); assay type: functional
HCT-15 [10] = test: Cell cycle arrest at […] phase in human HCT15 cells assessed as cyclin A down regulation at 5 to 20 uM after 12 to 24 hrs by Western blot analysis; assay type: functional, cell-based; summary of the method: as §1
HCT-15 [11] = test: Cell cycle arrest in human HCT15 cells up to 10 uM after 12 hrs by propidium-iodide staining by flow-cytometry; assay type: functional, cell-based
HCT-15 [12] = test: Cell cycle arrest in human HCT15 cells assessed as accumulation at G2/M phase at 10 uM after 12 hrs using propidium-iodide staining by flow-cytometry (reference value: 15.7 %); assay type: functional
HCT-15 [13] = test: Cell cycle arrest in human HCT15 cells assessed as accumulation at G0/G1 phase at 10 uM after 12 hrs using propidium-iodide staining by flow-cytometry (reference value: 44.4 %); assay type: functional
HCT-15 [14] = test: Cytotoxicity against human HCT15 cells assessed as morphological changes with distinct rounded shapes and detachment at 5 to 20 uM by phase-contrast microscopy; assay type: functional, cell-based; conditions: TDE = time-dependent effect
Summary of the method: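 HCT-15 cells treated with 0–20 μM for 12 and 24 h, vehicle-treated controls; morphology examined and photographed under phase-contrast microscope.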

In the case of `C[C@H]1CC[C@@]2(OC1)O[C@H]1C[C@H]3[C@@H]4CC[C@@H]5C[C@@H](O[C@@H]6O[C@H](CO)[C@H](O)[C@H](O)[C@H]6O[C@@H]6O[C@H](CO)[C@@H](O)[C@H](O)[C@H]6O)CC[C@]5(C)[C@H]4CC[C@]3(C)[C@H]1[C@@H]2C` [TIMOSAPONIN AIII], the Activity (HCT-15 [1]) is reported as 20.5%, the Activity (HCT-15 [2]) is reported as 7.2% and the Activity (HCT-15 [3]) is reported as “Active”. The Activity (HCT-15 [4]) was 14.2%, the Activity (HCT-15 [5]) was “Active” and the Activity (HCT-15 [6]) was “Active”. The Activity (HCT-15 [7]) was 41.8%, the Activity (HCT-15 [8]) was 37% and the Activity (HCT-15 [9]) was 17%. For the same molecule, the Activity (HCT-15 [10]) was “Active”, the Activity (HCT-15 [11]) was “Active” and the Activity (HCT-15 [12]) was 24.2%. The Activity (HCT-15 [13]) was 43.2% and the Activity (HCT-15 [14]) was “tde”.
